Measured values from different studies.
Protocols differ between the studies behind these lines.
Organism: Pseudomonas aeruginosa
Read-out: microbial growth

CCCCCCC#Cc1cncc(-c2nnc(SCc3cc([N+](=O)[O-])cc([N+](=O)[O-])c3)n2CCOC2OC(CN)C(O)C2O)c1 (stereo not shown)  MIC (broth dilution; DSM1128): > 64 µg/mL
COc1ccc2ccc(O)c(/C=N/[C@H]3CCCC[C@H]3/N=C/c3ccc(-c4ccccc4)cc3O)c2c1  MIC (broth dilution): > 40 µM
CCCCCCC#Cc1cncc(-c2nnc(SCc3cc(C(F)(F)F)cc(C(F)(F)F)c3)n2CCCN)c1  MIC (broth dilution; DSM1128): > 64 µg/mL
CC[C@H]1OC(=O)[C@H](C)[C@@H](O[C@H]2C[C@@](C)(OC)[C@@H](O)[C@H](C)O2)[C@H](C)[C@@H](O[C@@H]2O[C@H](C)C[C@H](N(C)C)[C@H]2O)[C@](C)(O)C[C@@H](C)CN(C)[C@H](C)[C@@H](O)[C@]1(C)O  MIC (ATCC27853): < 98 µg/mL
CC[C@H]1OC(=O)[C@H](C)[C@@H](O[C@H]2C[C@@](C)(OC)[C@@H](O)[C@H](C)O2)[C@H](C)[C@@H](O[C@@H]2O[C@H](C)C[C@H](N(C)C)[C@H]2O)[C@](C)(O)C[C@@H](C)CN(C)[C@H](C)[C@@H](O)[C@]1(C)O  MIC (broth dilution; ATCC27853): 32 µg/mL
Cc1ccc2[nH]nc(-c3nnc(Nc4ccc(Cl)c(Cl)c4)s3)c2c1  MIC (ATCC27853): 121 µg/mL
CCCCCCC#Cc1cncc(-c2nnc(SCc3ccc(Cl)cc3)n2CCCN)c1  MIC (broth dilution; DSM1128): > 64 µg/mL
Cc1ccc2[nH]nc(-c3nnc(Nc4ccc([N+](=O)[O-])cc4)s3)c2c1  MIC (ATCC27853): 105 µg/mL
CCCCCCCCCCCC[N+](C)(C)Cc1ccccc1  MIC (PAO1): 250 µM
CCCCCCC#Cc1cncc(-c2nnc(SCc3cc([N+](=O)[O-])cc([N+](=O)[O-])c3)n2C2CCNCC2)c1  MIC (broth dilution; DSM1128): > 64 µg/mL
OB1OCc2cc(F)ccc21  MIC (broth dilution): 128 µg/mL
Cc1ccc2[nH]nc(-c3nnc(Nc4ccc(Br)cc4)s3)c2c1  MIC (ATCC27853): 243 µg/mL
C[C@H]1COc2c(N3CCN(C)CC3)c(F)cc3c(=O)c(C(=O)O)cn1c23  MIC (ATCC27853; drug-resistant strain): 1 µg/mL
Cc1cc(Nc2nnc(-c3n[nH]c4ccc(C)cc34)s2)cc([N+](=O)[O-])c1  MIC (ATCC27853): 187 µg/mL
COc1ccc2ccc(O)c(/C=N/[C@H]3CCCC[C@H]3/N=C/c3ccc(OCCN4CCCCC4)cc3O)c2c1  MIC (broth dilution; clinical isolate): > 40 µM
CN(C)[C@@H]1C(O)=C(C(N)=O)C(=O)[C@@]2(O)C(O)=C3C(=O)c4c(O)cccc4[C@@](C)(O)[C@H]3C[C@@H]12  MIC (broth dilution; ATCC27853): 16 µg/mL
COc1ccc2ccc(O)c(/C=N/[C@H]3CCCC[C@H]3/N=C/c3c(O)cccc3F)c2c1  MIC (broth dilution): > 40 µM
CC(C)c1ccc(/C=C2\N=C(SCC(=O)O)N(c3ccccc3)C2=O)cc1  MIC (broth dilution; ATCC27 ATCC27853): 12 µg/mL
Cc1ccc2[nH]nc(-c3nnc(Nc4ccc(F)cc4)s3)c2c1  MIC (ATCC27853): 63.9 µg/mL
CC1(C)S[C@@H]2[C@H](NC(=O)[C@H](N)c3ccc(O)cc3)C(=O)N2[C@H]1C(=O)O  MIC (broth dilution; ATCC27853): > 64 µg/mL
Cc1ccc2[nH]nc(-c3nnc(Nc4cc(Cl)cc(Br)c4)s3)c2c1  MIC (ATCC27853): 224 µg/mL
C[C@H]1[C@H](NC(=O)/C(=N\OC(C)(C)C(=O)O)c2csc(N)n2)C(=O)N1S(=O)(=O)O  MIC (broth dilution; ATCC27853): 2 µg/mL
